Measured values as given in ChEMBL document CHEMBL1126276, “Synthesis and antimalarial properties of 1-imino derivatives of 7-chloro-3-substituted-3,4-dihydro-1,9(2H,10H)-acridinediones and related structures” (J Med Chem, 1992).
Several values for one entry are separate records, joined by “and”; a condition that tells them apart may be missing. Equal entries are not always repeated.

Key:
Format in all cases: functional
Plasmodium berghei [1] = assay: Antimalarial activity Plasmodium berghei infected mice (Mus musculus) after 640 mg/kg subcutaneous dose
How it was run: (§1)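 […] in mice infected with a normal drug-sensitive P. berghei strain. Compound dissolved or suspended in sesame or peanut oil, given as a single subcutaneous dose 72 h postinfection.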

Plasmodium berghei [2] = assay: Antimalarial activity in Plasmodium berghei infected mice (Mus musculus) after 160 mg/kg subcutaneous dose; how it was run: as §1
Plasmodium berghei [3] = assay: Antimalarial activity in Plasmodium berghei infected mice (Mus musculus) after 40 mg/kg subcutaneous dose; how it was run: as §1
Plasmodium berghei [4] = assay: Antimalarial activity in Plasmodium berghei infected mice (Mus musculus) after subcutaneous 160 mg/kg dose
How it was run: (§2)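 Normal drug-sensitive P. berghei strain in mice. Compound dissolved or suspended in sesame or peanut oil, given parenterally as a single subcutaneous dose 72 h postinfection.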

Plasmodium berghei [5] = assay: Antimalarial activity in Plasmodium berghei infected mice (Mus musculus) after subcutaneous 640 mg/kg dose; how it was run: as §2
Plasmodium berghei [6] = assay: Antimalarial activity in Plasmodium berghei infected mice (Mus musculus) after subcutaneous 320 mg/kg dose; how it was run: as §2
Plasmodium berghei [7] = assay: Antimalarial activity in Plasmodium berghei infected mice (Mus musculus) after 80 mg/kg subcutaneous dose; how it was run: as §1
Plasmodium berghei [8] = assay: Antimalarial activity in Plasmodium berghei infected mice (Mus musculus) after 20 mg/kg subcutaneous dose; how it was run: as §1

Structure (SMILES)	Delta mean survival time (Plasmodium berghei [1])	Delta mean survival time (Plasmodium berghei [2])	Delta mean survival time (Plasmodium berghei [3])	No. of cured mice (Plasmodium berghei [4])	No. of cured mice (Plasmodium berghei [5])	No. of cured mice (Plasmodium berghei [6])	Delta mean survival time (Plasmodium berghei [7])	Delta mean survival time (Plasmodium berghei [8])	Delta mean survival time (Plasmodium berghei [7]; 80 mg/kg)
O=C1CC(c2ccc(C3CCCCC3)cc2)Cc2nc3ccc(Cl)cc3c(O)c21 (configuration not stated)	1.6	0.2	0.2						
CC(C)C1CC(=O)c2c(n(C)c3ccccc3c2=O)C1 (configuration not stated)	0.5	0.2	-0.2						
CN1CCN(CCC/N=C2\CC(c3ccc(Cl)c(Cl)c3)Cc3c2c(=O)c2cc(Cl)ccc2n3O)CC1 (configuration not stated)			7.4	5	5	5			
O=C1CC(c2ccc(Cl)c(Cl)c2)Cc2c1c(=O)c1c(Cl)c(Cl)ccc1n2O (configuration not stated)	0.3	0.1							
CCN(CC)CC(C)(C)C/N=C1\CC(c2cc(OC)c(OC)c(OC)c2)Cc2c1c(=O)c1cc(Cl)ccc1n2O (configuration not stated)	4.7	0.7	0.5						
CSc1ccc(C2CC(=O)c3c(nc4ccc(Cl)cc4c3O)C2)cc1 (configuration not stated)	12.4	8.6	4.4						
CN(C)CCC/N=C1\CC(c2ccc(C(F)(F)F)cc2)Cc2nc3cccc(Cl)c3c(O)c21 (configuration not stated)		24.9	7.7	4	5				
O=C1CC(c2ccc(C3CCCCC3)cc2)Cc2c1c(=O)c1cc(Cl)ccc1n2O (configuration not stated)	4.1	1.3	0.9						
CN(C)CCC/N=C1\CC(c2ccc(C3CCCCC3)cc2)Cc2c1c(=O)c1cc(Cl)ccc1n2O (configuration not stated)		9.4	5	3	5				
O=C1CC(c2ccc(C(F)(F)F)cc2)Cc2nc3cccc(Cl)c3c(O)c21 (configuration not stated)			8.7	5	5				
O=C1CC(c2ccc(C(F)(F)F)cc2)Cc2nc3c(Br)cc(Br)cc3c(O)c21 (configuration not stated)	0	0.2	0.6						
CN(C)CCC/N=C1\CC(c2ccc(C(F)(F)F)cc2)Cc2nc3c(Cl)cc(Cl)cc3c(O)c21 (configuration not stated)		8	6.3	4	5	5	8.2		
O=C1CC(c2ccc(Cl)cc2Cl)Cc2nc3cc(Cl)ccc3c(O)c21 (configuration not stated)	1.3	0.1	-0.1						
CN(C)CCC/N=C1\CC(c2ccccc2Cl)Cc2nc3ccc(Cl)cc3c(O)c21 (configuration not stated)		11.3	5.6	2	5	5	6.3		
O=C1CC2(CCCCC2)Cc2c1c(=O)c1cc(Cl)ccc1n2O	0	0.2	0						
O=C1CC(c2ccncc2)Cc2nc3ccc(Cl)cc3c(O)c21 (configuration not stated)	2.2	0.8	0.2						
COc1ccc(C2CC(=O)c3c(nc4ccc(Cl)cc4c3O)C2)cc1 (configuration not stated)	-0.1	0.1	-0.1						
CN(C)CCC/N=C1\CC(c2cccc(C(F)(F)F)c2)Cc2c1c(=O)c1cc(Cl)ccc1n2O (configuration not stated)		12.4	6.9	4	5	5	9.6	4.8	
CN(C)CCCCCCC/N=C1\CC(c2ccc(Cl)c(Cl)c2)Cc2c1c(=O)c1cc(Cl)ccc1n2O (configuration not stated)			6.5	5	5	5	11.3		
O=C1CC(c2ccc(C(F)(F)F)cc2)Cc2nc3c(Cl)cc(Cl)cc3c(O)c21 (configuration not stated)	0	0.4	-0.2						
CCCCCCn1c2c(c(=O)c3cc(Cl)ccc31)C(=O)CC(c1ccc(C(F)(F)F)cc1)C2 (configuration not stated)	0.1	0	0.1						
O=C1CC(c2ccc(Cl)c(Cl)c2)Cc2c1c(=O)c1cc(Cl)ccc1n2O (configuration not stated)		11	5	2	5	5	10.8	3.2	
O=C1CC(c2ccc(C(F)(F)F)cc2)Cc2nc3cc(Cl)ccc3c(O)c21 (configuration not stated)	0.4	0.2	-0.4						

Structure (SMILES)	Delta mean survival time (Plasmodium berghei [1])	Delta mean survival time (Plasmodium berghei [2])	Delta mean survival time (Plasmodium berghei [3])	No. of cured mice (Plasmodium berghei [4])	No. of cured mice (Plasmodium berghei [5])	No. of cured mice (Plasmodium berghei [6])	Delta mean survival time (Plasmodium berghei [7])	Delta mean survival time (Plasmodium berghei [8])	Delta mean survival time (Plasmodium berghei [7]; 80 mg/kg)
O=C1CC(c2ccc(C(F)(F)F)cc2)Cc2nc3ccccc3c(O)c21 (configuration not stated)		10.8	4.6	4	5	5	8.2	2.7	
CCCC/N=C1\CC(c2ccc(Cl)c(Cl)c2)Cc2c1c(=O)c1cc(Cl)ccc1n2O (configuration not stated)			6.1	3	5	5		2.5	9.9 and 8.3
CN(C)CCC/N=C1\CC(c2ccc(C(F)(F)F)cc2)Cc2nc3ccc(C(F)(F)F)cc3c(O)c21 (configuration not stated)		7.1	3.1		5				
CN(C)CCC/N=C1\CC(C)(C)Cc2c1c(=O)c1cc(Cl)ccc1n2O	2.8	0.4	0.2						
O=C1CC(c2ccc(C(F)(F)F)cc2)Cc2nc3ccc(I)cc3c(O)c21 (configuration not stated)	0.4	0.4	0.2						
CCCCn1c2c(c(=O)c3cc(Cl)ccc31)C(=O)CC(c1ccc(C(F)(F)F)cc1)C2 (configuration not stated)	0.4	-0.2	-0.2						
CCC1C(=O)c2c(nc3ccc(Cl)cc3c2O)CC1c1ccc(C(F)(F)F)cc1 (configuration not stated)	1.6	1.2	0.6						
CCCC/N=C1\CC(c2ccc(C(F)(F)F)cc2)Cc2nc3ccc(Cl)cc3c(O)c21 (configuration not stated)		10.1	6	1	5				
O=c1c2c(n(O)c3ccc(Cl)cc13)CC(c1ccc(Cl)c(Cl)c1)C/C2=N\CCCN1CCCCC1 (configuration not stated)		8.7	5.9	4	5	5	9.2		
O=C1CC2(CCCCC2)Cc2nc3ccc(Cl)cc3c(O)c21	0.2	0	0.6						
CN(C)CCC/N=C1\CC(c2ccncc2)Cc2c1c(=O)c1cc(Cl)ccc1n2O (configuration not stated)	1.4	0	0						
CCc1ccc2nc3c(c(O)c2c1)C(=O)CC(c1ccc(C(F)(F)F)cc1)C3 (configuration not stated)	0.2	0.4	0						
Cn1c2c(c(=O)c3cc(Cl)ccc31)C(=O)CC(c1ccc(Cl)c(Cl)c1)C2 (configuration not stated)	0.2	0.6	0						
CC1(C)CC(=O)c2c(nc3ccc(Cl)cc3c2O)C1					4	3			
O=C1c2c(nc3ccc(Cl)cc3c2O)CC(c2ccc(Cl)c(Cl)c2)C1c1ccccc1 (configuration not stated)	1.4	0.4	0						
COc1cc(C2C/C(=N\CCCN3CCCC3)c3c(n(O)c4ccc(Cl)cc4c3=O)C2)cc(OC)c1OC (configuration not stated)	6.4	0.6	0.2						
COc1ccccc1C1CC(=O)c2c(nc3ccc(Cl)cc3c2O)C1 (configuration not stated)		0.7	8.3	4	5				
O=C1CC(c2cccc(C(F)(F)F)c2)Cc2c1c(=O)c1cc(Cl)ccc1n2O (configuration not stated)		13.4	8.8	3	5	5	12.1	6	
O=C1CC(c2ccc(C(F)(F)F)cc2)Cc2nc3ccc(F)cc3c(O)c21 (configuration not stated)		8.9	7.1		5				
CCCCCCC/N=C1\CC(c2cccc(C(F)(F)F)c2)Cc2c1c(=O)c1cc(Cl)ccc1n2O (configuration not stated)		5		3	5	5	2.8		
CC1(C)CC(=O)c2c(nc3ccccc3c2O)C1		5.6	3.8	2	5				
COc1ccc2nc3c(c(O)c2c1)/C(=N/CCCN(C)C)CC(c1ccc(C(F)(F)F)cc1)C3 (configuration not stated)		8.7	5.5	2	5	5	6.1	0.7	
CCN(CC)CCOc1ccc(C2CC(=O)c3c(n([O-])c4ccc(Cl)cc4c3=O)C2)cc1.[Na+] (configuration not stated)	5.3	1.5							
